Bioassay records deposited in PubChem BioAssay by several laboratories.
Shown are actives, neighbours in structure and some others; about 12% of the full set was active somewhere.
WT yeast gro inh: growth inhibition of WT yeast, mitochondrial fusion screen; mitochondrial fusion phenotypic screen, WT strain; inhibition, % at 10 µM; hit rate 2.1% among 190,000; AID 1362; in the data active = inhibition above about 58%; tested in S. cerevisiae
RAM inhibit: yeast RAM network inhibition. hit rate 1.8% among 190,000. inhibition, % at 50 µM. S. cerevisiae dse1pr::URA3 reporter, 5-FOA growth OD615, 2 d; analog-sensitive cbk1-as2 kinase mutant strain;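 active = inhibition above a set limit, 3 SD over mean compound inhibition, cut at about 8.4% in these data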;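 note: 0% = DMSO-only wells with no growth and 100% = 10 µM 1-NA-PP1 full growth; inhibition rescues growth on 5-FOA so higher OD means more RAM inhibition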
ABCG2 block: inhibitors of human ABCG2 transporter, ABCB1 counter-screen; Q9UNQ0; IgMXP3 cells, JC-1 efflux, flow cytometry; inhibition, % at 6.6 µM; hit rate 0.1% among 190,000;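 active = inhibition above 80%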;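 note: 0% = DMSO and 100% = nicardipine control wells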
Target sequence (Q9UNQ0 whole entry, looked up): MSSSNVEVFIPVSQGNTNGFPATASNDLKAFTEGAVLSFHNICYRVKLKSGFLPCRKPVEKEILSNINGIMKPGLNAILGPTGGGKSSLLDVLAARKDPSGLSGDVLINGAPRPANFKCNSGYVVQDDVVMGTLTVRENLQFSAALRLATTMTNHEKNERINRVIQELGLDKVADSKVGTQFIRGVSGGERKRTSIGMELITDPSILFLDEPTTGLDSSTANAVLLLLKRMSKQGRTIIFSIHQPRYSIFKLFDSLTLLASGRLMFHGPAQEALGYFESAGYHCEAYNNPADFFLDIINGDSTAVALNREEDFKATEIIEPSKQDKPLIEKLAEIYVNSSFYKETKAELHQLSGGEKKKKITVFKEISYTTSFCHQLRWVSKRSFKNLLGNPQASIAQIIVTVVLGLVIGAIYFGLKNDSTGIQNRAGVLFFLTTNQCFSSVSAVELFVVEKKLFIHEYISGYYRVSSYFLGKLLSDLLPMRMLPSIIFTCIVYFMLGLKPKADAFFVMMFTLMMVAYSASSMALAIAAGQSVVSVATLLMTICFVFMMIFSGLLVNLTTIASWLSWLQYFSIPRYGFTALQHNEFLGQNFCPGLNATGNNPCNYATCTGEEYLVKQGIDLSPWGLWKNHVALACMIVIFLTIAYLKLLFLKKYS
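Assay system – ABCG2 IgMXP3 and barcoded ABCB1 CCRF-Adr cell mix · Input – 3 million cells/mL in well · Reagent – JC-1 fluorescent substrate · Compound – single test compound dose, 6.6 µM final · Timing – 10 min exposure at 25 °C with rotation, no wash · Detection – flow cytometry of retained JC-1 fluorescence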
ABCB1 block: human ABCB1 inhibition, ABCG2 as counter-screen. P08183. CCRF-Adr cells, JC-1 efflux, flow cytometry. hit rate 0.067% among 190,000. inhibition, % at 6.6 µM; in the data active = inhibition above about 40%;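 note: 0% = vehicle and 100% = reference inhibitor; higher value means more JC-1 retained so stronger ABCB1 efflux block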
L major viab: inhibitors of Leishmania major promastigote growth. Leishmania major promastigotes, resazurin fluorescence viability. inhibition, % at 10 µM. hit rate 9% among 200,000. AID 1063; in the data active = inhibition above about 50%;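 note: promastigotes grown with compound for 44 hours at 28 °C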
Active calls of the source: *; . = no result shown.

SMILES | WT yeast gro inh | RAM inhibit | ABCG2 block | ABCB1 block | L major viab
Cc1ccc(S(=O)(=O)c2c(C)nn(C(C)(C)C)c2OC(=O)C2CCCC2)cc1 | 72* | 7 | 1 | 0 | 47
CCc1c(C)nc2cc(-c3ccc(OC)cc3)[nH]n2c1=O | 7 | 6 | 16 | 0 | 58*
O=[N+]([O-])c1ccccc1S(=O)(=O)n1nnc2ccccc21 | 8 | 1 | 8 | 2 | -3
CC(NC(=O)Cn1cccc1C(=O)c1ccccc1)c1ccc2c(c1)OCCO2 (centres undefined) | 5 | 0 | -2 | 0 | 89*
c1ccc(-c2noc(CSc3nnc(Cc4cccs4)n3-c3ccccc3)n2)cc1 | -2 | 4 | 1 | 0 | 65*
CCOc1ccc(C(=O)NCCC2=CCCCC2)cc1OCC | 6 | 3 | 2 | 0 | 1
CNC(=S)N(Cc1cccs1)Cc1cc2ccc(OC)cc2[nH]c1=O | -26 | 6 | -1 | 0 | 70*
CN(C)S(=O)(=O)c1cccc(NC(=O)CCSc2ccc(Cl)cc2)c1 | 11 | 7 | 2 | 0 | 5
COCCNC(=O)c1ccccc1NC(=O)c1ccccc1SC | -1 | 0 | 1 | 0 | 1
COc1ccccc1CNC(=O)C(NC(=O)c1ccc(C)cc1)C(C)C (centres undefined) | 4 | 3 | 13 | 2 | 9
O=C(Nc1ccccc1)C1=C[C@@H](C2CC2)C[C@@H](OCc2ccc(CO)cc2)O1 | -10 | -1 | 10 | 1 | -2
CCC(C)(C)NC(=O)CN(C(=O)c1snc(C(N)=O)c1N)c1ccc2nc(C)sc2c1 | 5 | 1 | 1 | 3 | 5
O=S(=O)(c1ccc2c(c1)OCCO2)N1CCN(Cc2ccc3c(c2)OCO3)CC1 | 20 | 1 | 0 | 0 | 73*
O=C(CCl)N(C/C=C/c1ccccc1)c1ccc2c(c1)OCCO2 | -26 | 5 | 29 | 2 | 76*
COc1ccccc1NS(=O)(=O)c1cc(NC(=O)Nc2ccccc2)ccc1N1CCCCC1 | 21 | 5 | -6 | -1 | 91*
Cn1c(C(=O)N2CCN(c3cccc(C(F)(F)F)c3)CC2)cc2sccc21 | 72* | 3 | 28 | 1 | -7
COc1ccc(S(=O)(=O)N2CCN(c3ccc4nnc(-c5ccc(F)cc5)n4n3)CC2)cc1 | -2 | 5 | 1 | 0 | 99*
O=C(CN1CCC(O)(c2ccc3c(c2)OCO3)CC1)NC1CCCCC1 | 6 | 0 | 0 | 0 | 3
CCN(CC)CCOc1ccccc1C(C)=O | -30 | 1 | 1 | 0 | -3
CSc1cccc(NC(=S)N2CCCN(Cc3ccc(F)cc3)C2)c1 | 8 | 1 | 0 | 0 | 86*
C[n+]1c(/C=C/c2ccc3c(c2)OCO3)ccc2ccccc21 | 19 | 0 | 9 | 0 | 77*
CCC(C)n1c(SCc2ccc([N+](=O)[O-])cc2)nc2ccsc2c1=O (centres undefined) | 5 | 9.6* | 22 | 3 | 20
COc1ccc(CNC(=O)C/C(C)=N/NC(=O)COc2cccc(C)c2)cc1 | 1 | 1 | 4 | 1 | -6
Cc1nn(C(C)C(=O)NCC2CCCO2)c(=O)c2cc3occc3n12 (centres undefined) | 61* | 0 | 9 | 1 | -12
Cc1cccc(OC2CCN(Cc3nc(CC4CC4)no3)CC2)c1 | 6 | -1 | 0 | 0 | -2
SMILES | WT yeast gro inh | RAM inhibit | ABCG2 block | ABCB1 block | L major viab
COc1ccc(CCNCC(=O)Nc2ccccc2C(F)(F)F)cc1 | -2 | 0 | 0 | 0 | -9
COc1cc(S(=O)(=O)N(Cc2ccco2)C2CCCC2)ccc1-n1cnnn1 | 18 | 7 | 3 | 1 | 71*
COc1ccc(NC(=S)N2CCCC2)c(OC)c1 | -2 | 2 | 1 | 1 | -6
CCN1CCN(CCCNC(=O)C2c3ccccc3C(=O)N(c3ccc(OC)cc3)C2c2ccc(OC)cc2)CC1 (centres undefined) | -1 | 0 | 3 | 1 | -3
C/C(=N\NC(=O)C1COc2ccccc2O1)c1ccc(N2CCOCC2)cc1 (centres undefined) | 2 | 3 | -1 | -1 | 11
CCn1cc(C(=O)N2CCN(c3cccc(Cl)c3)CC2)c2cc(OC)c(OC)cc2c1=O | -10 | 1 | 6 | 5 | 92*
Cc1sc2nc(CN3CCCC3)nc(Cl)c2c1C | 10 | 0 | 1 | 1 | 86*
COC(=O)c1ccccc1NC(=O)c1ccc(COc2ccccc2)o1 | 30 | 9.6* | 2 | 0 | 0
CSc1nc(C)cc(SCC(=O)N/N=C/c2ccccc2)n1 | -6 | 4 | 1 | 0 | -4
O=C1CCC/C(=N/Nc2ccc(Cl)cc2)C1 | 21 | 1 | 0 | 0 | 99*
O=C(CC1CC2CCC1C2)Nc1nc(-c2ccccn2)cs1 (centres undefined) | 74* | 0 | 8 | 1 | 100*
CCOC(=O)Cn1c(=S)[nH]c2c(oc3ccc(Cl)cc32)c1=O | -5 | 7 | -3 | -1 | -5
O=C(Nc1cccnc1)C1(c2ccc(Cl)cc2)CCCC1 | -11 | -1 | -5 | 0 | 8
CN(C)C(CNC(=O)c1ccc(S(=O)(=O)N(C)C)cc1)Cc1ccccc1 (centres undefined) | -4 | 0 | 3 | 0 | 34
COc1ccc(CC(C)N2CCN(Cc3ccccc3)CC2)c(OC)c1 (centres undefined) | 6 | -1 | 0 | 1 | 95*
OCCCCNCc1ccc(OCc2ccccc2Cl)cc1 | 45 | 1 | 0 | 0 | 97*
Cc1ccc(CN2CCN(/N=C/c3sccc3C)CC2)c(C)c1 | 53 | 0 | 6 | 1 | -1
Cc1ccc(NC(=O)COC(=O)c2ccc([N+](=O)[O-])o2)cc1S(=O)(=O)N1CCCCCC1 | 15 | 1 | 3 | 0 | -3
CCCc1nc(Nc2nc3ccccc3o2)nc(C)c1C(=O)OCC | 0 | 11* | 23 | 1 | 13
Nc1ccc(Oc2ccc3nc(-c4ccccc4)c(-c4ccccc4)nc3c2)cc1 | -115 | 1 | 5 | 1 | 66*
CC1=C/C(=N\OS(=O)(=O)c2ccccc2)C(C)=CC1=O | 75 | -1 | -1 | 0 | 100*
COc1ccc(N=C2C(=Nc3ccc(OC)cc3)N(c3ccc(OC)cc3)C(=S)N2c2ccccc2)cc1 | 6 | 4 | 3 | 1 | 19
CC(C)(C)NC(=O)C(=O)NNC(=O)COc1ccc(Br)cc1 | 6 | 1 | 10 | 0 | -3
CN(C)c1ccc(CC(=O)c2nc3ccccc3s2)cc1 | 10 | 3 | 18 | 1 | 6
O=S(=O)(NCCOc1ccccc1Cl)c1ccc2oc3ccccc3c2c1 | . | . | . | . | 4
